Experimental data reported in the M2OR odorant receptor database.
Changes are numbered by the printed parent chain.

Legend:
Conditions in all cases: stereoisomer not certain
OR8D2 (Homo sapiens) = biological target: T1, OR8D2 (Homo sapiens) (UniProt Q9GZM6)
T1 sequence (whole entry): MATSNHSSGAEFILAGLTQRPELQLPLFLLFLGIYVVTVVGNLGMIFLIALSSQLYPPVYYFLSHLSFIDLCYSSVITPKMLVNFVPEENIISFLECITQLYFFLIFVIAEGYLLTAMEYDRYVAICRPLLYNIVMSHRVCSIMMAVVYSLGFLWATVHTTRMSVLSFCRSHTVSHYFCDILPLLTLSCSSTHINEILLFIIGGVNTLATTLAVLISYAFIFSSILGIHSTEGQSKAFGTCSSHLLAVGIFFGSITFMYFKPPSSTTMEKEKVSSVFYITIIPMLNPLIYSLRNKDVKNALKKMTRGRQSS
How it was run: (§1)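 Each entry records the cell line, G-protein, co-transfected protein and tags used. Methods varied with the source, often transient luciferase assays in mammalian cell lines. A receptor–molecule pair is called responsive (active) if the original authors judged its signal statistically different from baseline and non-responsive (inactive) otherwise.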

OR8D4 (Homo sapiens) = biological target: T2, OR8D4 (Homo sapiens) (UniProt Q8NGM9)
T2 sequence (whole entry): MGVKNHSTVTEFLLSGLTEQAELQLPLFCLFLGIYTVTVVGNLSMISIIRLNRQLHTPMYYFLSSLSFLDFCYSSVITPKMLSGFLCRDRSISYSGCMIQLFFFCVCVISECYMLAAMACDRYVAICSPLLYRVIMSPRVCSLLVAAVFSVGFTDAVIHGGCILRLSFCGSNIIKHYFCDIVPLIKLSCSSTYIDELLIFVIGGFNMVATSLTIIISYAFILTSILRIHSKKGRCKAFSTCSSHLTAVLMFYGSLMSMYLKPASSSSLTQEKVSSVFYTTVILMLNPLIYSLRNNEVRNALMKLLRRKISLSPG
How it was run: as §1

OR8G1 (Homo sapiens) = biological target: T3, OR8G1 (Homo sapiens) (UniProt Q15617)
T3 sequence (whole entry): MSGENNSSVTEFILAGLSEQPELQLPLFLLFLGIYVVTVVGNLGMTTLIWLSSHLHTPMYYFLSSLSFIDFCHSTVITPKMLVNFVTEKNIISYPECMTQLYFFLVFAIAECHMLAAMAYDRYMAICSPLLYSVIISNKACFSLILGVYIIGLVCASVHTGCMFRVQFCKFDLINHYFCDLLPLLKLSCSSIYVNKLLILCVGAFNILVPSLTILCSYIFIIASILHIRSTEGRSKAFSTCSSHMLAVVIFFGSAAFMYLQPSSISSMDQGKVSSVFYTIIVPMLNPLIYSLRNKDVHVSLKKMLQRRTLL
How it was run: as §1

OR8G5 (Homo sapiens) = biological target: T4, OR8G5 (Homo sapiens) (UniProt Q8NG78)
T4 sequence (whole entry): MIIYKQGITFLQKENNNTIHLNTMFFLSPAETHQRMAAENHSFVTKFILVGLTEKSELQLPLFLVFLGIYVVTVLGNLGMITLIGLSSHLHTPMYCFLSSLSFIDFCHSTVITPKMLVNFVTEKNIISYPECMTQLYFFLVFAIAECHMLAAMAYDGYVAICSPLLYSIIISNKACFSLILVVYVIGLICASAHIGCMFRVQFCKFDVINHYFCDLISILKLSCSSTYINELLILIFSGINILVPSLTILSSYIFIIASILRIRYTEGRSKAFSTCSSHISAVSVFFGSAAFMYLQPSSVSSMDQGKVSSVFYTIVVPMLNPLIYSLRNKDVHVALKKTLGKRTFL
How it was run: as §1

OR8H1 (Homo sapiens) = biological target: T5, OR8H1 (Homo sapiens) (UniProt Q8NGG4)
T5 sequence (whole entry): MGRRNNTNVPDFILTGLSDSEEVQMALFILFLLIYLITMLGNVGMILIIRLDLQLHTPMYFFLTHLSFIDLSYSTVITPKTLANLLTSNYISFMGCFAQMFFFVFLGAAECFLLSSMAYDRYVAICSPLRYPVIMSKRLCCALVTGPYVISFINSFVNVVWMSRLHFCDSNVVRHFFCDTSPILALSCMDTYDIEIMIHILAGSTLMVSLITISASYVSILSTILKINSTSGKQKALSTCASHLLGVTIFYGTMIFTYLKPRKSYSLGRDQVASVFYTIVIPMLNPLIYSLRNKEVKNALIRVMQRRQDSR
How it was run: as §1

OR8H2 (Homo sapiens) = biological target: T6, OR8H2 (Homo sapiens) (UniProt Q8N162)
T6 sequence (whole entry): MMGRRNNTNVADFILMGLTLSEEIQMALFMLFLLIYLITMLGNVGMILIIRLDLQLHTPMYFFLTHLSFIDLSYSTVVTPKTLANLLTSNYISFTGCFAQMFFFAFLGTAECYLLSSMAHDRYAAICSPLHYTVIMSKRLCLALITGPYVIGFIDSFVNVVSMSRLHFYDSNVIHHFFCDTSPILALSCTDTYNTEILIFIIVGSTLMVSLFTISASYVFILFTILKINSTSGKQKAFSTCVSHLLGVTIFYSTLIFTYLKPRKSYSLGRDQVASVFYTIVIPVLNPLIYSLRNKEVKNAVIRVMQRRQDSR
How it was run: as §1

OR8H3 (Homo sapiens) = biological target: T7, OR8H3 (Homo sapiens) (UniProt Q8N146)
T7 sequence (whole entry): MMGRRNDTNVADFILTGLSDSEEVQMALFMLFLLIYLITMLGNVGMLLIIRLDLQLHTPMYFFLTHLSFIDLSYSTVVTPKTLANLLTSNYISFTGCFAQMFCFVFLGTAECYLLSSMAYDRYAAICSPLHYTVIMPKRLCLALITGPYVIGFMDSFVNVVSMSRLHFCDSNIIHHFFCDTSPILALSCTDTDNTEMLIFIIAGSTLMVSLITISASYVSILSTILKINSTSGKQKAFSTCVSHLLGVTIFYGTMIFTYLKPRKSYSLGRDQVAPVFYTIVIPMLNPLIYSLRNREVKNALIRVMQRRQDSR
How it was run: as §1

OR8I2 (Homo sapiens) = biological target: T8, OR8I2 (Homo sapiens) (UniProt Q8N0Y5)
T8 sequence (whole entry): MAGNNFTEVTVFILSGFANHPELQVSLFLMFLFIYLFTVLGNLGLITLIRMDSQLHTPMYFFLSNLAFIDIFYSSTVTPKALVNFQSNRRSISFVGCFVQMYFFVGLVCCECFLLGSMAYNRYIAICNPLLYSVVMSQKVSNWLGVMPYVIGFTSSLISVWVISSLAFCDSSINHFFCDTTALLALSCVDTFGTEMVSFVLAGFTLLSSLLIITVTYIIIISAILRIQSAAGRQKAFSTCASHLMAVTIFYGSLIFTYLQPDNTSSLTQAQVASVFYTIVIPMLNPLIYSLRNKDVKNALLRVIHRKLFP
How it was run: as §1

OR8J1 (Homo sapiens) = biological target: T9, OR8J1 (Homo sapiens) (UniProt Q8NGP2)
T9 sequence (whole entry): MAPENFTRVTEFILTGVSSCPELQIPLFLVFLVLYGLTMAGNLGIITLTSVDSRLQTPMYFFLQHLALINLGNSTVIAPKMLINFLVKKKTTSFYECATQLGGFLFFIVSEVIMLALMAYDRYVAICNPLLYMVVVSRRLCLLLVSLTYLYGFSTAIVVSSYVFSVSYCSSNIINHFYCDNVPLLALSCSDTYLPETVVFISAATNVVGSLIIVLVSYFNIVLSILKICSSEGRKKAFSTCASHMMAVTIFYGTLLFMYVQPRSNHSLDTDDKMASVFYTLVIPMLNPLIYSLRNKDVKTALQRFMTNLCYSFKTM
How it was run: as §1

OR8J3 (Homo sapiens) = biological target: T10, OR8J3 (Homo sapiens) (UniProt Q8NGG0)
T10 sequence (whole entry): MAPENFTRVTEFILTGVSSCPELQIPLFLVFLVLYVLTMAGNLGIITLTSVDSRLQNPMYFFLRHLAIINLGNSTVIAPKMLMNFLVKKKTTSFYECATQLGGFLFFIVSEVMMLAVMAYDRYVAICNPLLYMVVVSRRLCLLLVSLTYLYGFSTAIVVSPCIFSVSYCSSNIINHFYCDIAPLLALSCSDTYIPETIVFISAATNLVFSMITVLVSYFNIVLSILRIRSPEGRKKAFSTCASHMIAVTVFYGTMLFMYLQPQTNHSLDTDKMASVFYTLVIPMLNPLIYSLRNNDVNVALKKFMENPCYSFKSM
How it was run: as §1

OR8K1 (Homo sapiens) = biological target: T11, OR8K1 (Homo sapiens) (UniProt Q8NGG5)
T11 sequence (whole entry): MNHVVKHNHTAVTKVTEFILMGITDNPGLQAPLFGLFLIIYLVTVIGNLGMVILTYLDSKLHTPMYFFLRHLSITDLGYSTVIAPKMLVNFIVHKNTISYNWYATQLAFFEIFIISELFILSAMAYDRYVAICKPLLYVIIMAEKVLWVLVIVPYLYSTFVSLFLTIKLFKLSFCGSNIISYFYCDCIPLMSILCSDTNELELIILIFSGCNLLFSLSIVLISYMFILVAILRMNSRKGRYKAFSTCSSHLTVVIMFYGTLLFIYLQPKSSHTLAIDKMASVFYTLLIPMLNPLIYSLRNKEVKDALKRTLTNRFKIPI
How it was run: as §1

OR8K3 (Homo sapiens) = biological target: T12, OR8K3 (Homo sapiens) (UniProt Q8NH51)
T12 sequence (whole entry): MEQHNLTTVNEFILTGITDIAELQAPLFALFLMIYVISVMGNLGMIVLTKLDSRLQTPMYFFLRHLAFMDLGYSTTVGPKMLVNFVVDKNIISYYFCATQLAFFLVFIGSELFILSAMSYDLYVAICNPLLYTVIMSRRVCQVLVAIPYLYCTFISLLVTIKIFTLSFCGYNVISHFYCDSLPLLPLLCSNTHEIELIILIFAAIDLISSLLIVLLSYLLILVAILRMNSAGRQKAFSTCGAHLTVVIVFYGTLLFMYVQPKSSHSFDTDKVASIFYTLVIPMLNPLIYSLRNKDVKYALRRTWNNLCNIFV
How it was run: as §1

OR8K5 (Homo sapiens) = biological target: T13, OR8K5 (Homo sapiens) (UniProt Q8NH50)
T13 sequence (whole entry): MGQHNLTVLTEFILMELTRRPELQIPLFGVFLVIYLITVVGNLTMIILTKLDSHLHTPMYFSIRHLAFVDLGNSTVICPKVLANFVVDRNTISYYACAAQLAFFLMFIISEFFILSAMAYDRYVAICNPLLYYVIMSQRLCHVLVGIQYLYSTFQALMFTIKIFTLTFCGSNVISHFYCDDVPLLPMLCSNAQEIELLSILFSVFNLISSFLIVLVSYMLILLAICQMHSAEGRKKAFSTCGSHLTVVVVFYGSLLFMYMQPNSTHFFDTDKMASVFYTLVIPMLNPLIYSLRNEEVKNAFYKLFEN
How it was run: as §1

OR8S1 (Homo sapiens) = biological target: T14, OR8S1 (Homo sapiens) (UniProt Q8NH09)
T14 sequence (whole entry): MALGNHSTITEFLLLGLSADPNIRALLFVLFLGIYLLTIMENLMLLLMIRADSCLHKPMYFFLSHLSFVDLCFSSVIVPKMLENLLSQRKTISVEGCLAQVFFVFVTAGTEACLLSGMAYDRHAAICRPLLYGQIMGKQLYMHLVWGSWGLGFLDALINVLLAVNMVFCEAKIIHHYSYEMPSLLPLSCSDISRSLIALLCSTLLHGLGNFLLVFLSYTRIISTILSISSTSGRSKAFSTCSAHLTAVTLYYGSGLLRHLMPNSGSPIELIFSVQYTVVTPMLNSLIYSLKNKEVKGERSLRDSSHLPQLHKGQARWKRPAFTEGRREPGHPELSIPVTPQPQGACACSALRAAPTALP
How it was run: as §1

OR8D4 C120Y R133K = system: T15, OR8D4 C120Y R133K
T15 sequence (whole entry): T2 sequence (whole entry) with C120Y, R133K
How it was run: as §1

OR8H2 H120Y Y169C V284M = system: T16, OR8H2 H120Y Y169C V284M
T16 sequence (whole entry): T6 sequence (whole entry) with H120Y, Y169C, V284M
How it was run: as §1

OR8H3 = system: T17, OR8H3
T17 sequence (whole entry): T7 sequence (whole entry) with P137S
How it was run: as §1

OR8J1 = system: T18, OR8J1
T18 sequence (whole entry): T9 sequence (whole entry) with Y120C
How it was run: as §1

OR8J3 E4V = system: T19, OR8J3 E4V
T19 sequence (whole entry): T10 sequence (whole entry) with E4V
How it was run: as §1

Measured: odorant receptor agonist call

CCC(S)C(C)CO (configuration not stated)
inactive: OR8D2 (Homo sapiens) | OR8D4 (Homo sapiens) | OR8G1 (Homo sapiens) | OR8G5 (Homo sapiens) | OR8H1 (Homo sapiens) | OR8H2 (Homo sapiens) | OR8H3 (Homo sapiens) | OR8I2 (Homo sapiens) | OR8J1 (Homo sapiens) | OR8J3 (Homo sapiens) | OR8K1 (Homo sapiens) | OR8K3 (Homo sapiens) | OR8K5 (Homo sapiens) | OR8S1 (Homo sapiens)

CCCCC(S)C(C)CO (configuration not stated)
inactive: OR8D2 (Homo sapiens) | OR8D4 (Homo sapiens) | OR8G1 (Homo sapiens) | OR8G5 (Homo sapiens) | OR8H1 (Homo sapiens) | OR8H2 (Homo sapiens) | OR8H3 (Homo sapiens) | OR8I2 (Homo sapiens) | OR8J1 (Homo sapiens) | OR8J3 (Homo sapiens) | OR8K1 (Homo sapiens) | OR8K3 (Homo sapiens) | OR8K5 (Homo sapiens) | OR8S1 (Homo sapiens)

CC1=NC(C)C(C)S1 (configuration not stated)
inactive: OR8D2 (Homo sapiens) | OR8D4 (Homo sapiens) | OR8D4 C120Y R133K | OR8G1 (Homo sapiens) | OR8G5 (Homo sapiens) | OR8H1 (Homo sapiens) | OR8H2 (Homo sapiens) | OR8H2 H120Y Y169C V284M | OR8H3 (Homo sapiens) | OR8H3 | OR8I2 (Homo sapiens) | OR8J1 (Homo sapiens) | OR8J1 | OR8J3 (Homo sapiens) | OR8J3 E4V | OR8K1 (Homo sapiens) | OR8K3 (Homo sapiens) | OR8K5 (Homo sapiens) | OR8S1 (Homo sapiens)

CC(CO)CS (configuration not stated)
inactive: OR8D2 (Homo sapiens) | OR8D4 (Homo sapiens) | OR8G1 (Homo sapiens) | OR8G5 (Homo sapiens) | OR8H1 (Homo sapiens) | OR8H2 (Homo sapiens) | OR8H3 (Homo sapiens) | OR8I2 (Homo sapiens) | OR8J1 (Homo sapiens) | OR8J3 (Homo sapiens) | OR8K1 (Homo sapiens) | OR8K3 (Homo sapiens) | OR8K5 (Homo sapiens) | OR8S1 (Homo sapiens)

O=c1ccc2ccccc2o1
inactive: OR8K5 (Homo sapiens)
